In assay [1] the test system is MT4. The experiment in a line: Cytotoxic effect in cultured MT-4 lymphocytes at a concentration of 100 ug/mL (0.2900 uM/mL). Type of assay: functional, Homo sapiens. In outline:
(§1)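 MT-4 cells at 5 × 10^4 cells/well, 1 mL total, cultured with compound diluted in RPMI 1640 with 10% FBS, 10 mM HEPES, penicillin/streptomycin and 2 mM glutamine, at 37 °C under 5% CO2. Viability was scored by trypan blue exclusion on days 4 and 7, in triplicate, as % viable cells.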

Assay [2] deals with MT4. The experiment in a line: Cytotoxic effect in cultured MT-4 lymphocytes at a concentration of 2 ug/mL (0.0060 uM/mL). Type of assay: functional, Homo sapiens. In outline: as §1
Assay [3] relates to Human immunodeficiency virus 1. The experiment in a line: Inhibitory effect against HIV-1 induced cytopathic effects(HIV-1 neutralization) in MT-4 lymphocytes at a concentration of 100 ug/mL (0.2900 uM/mL). The class given is functional. The procedure, abridged:
(§2)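 HIV-1 Molt IIIB (~2 × 10^4 TCID50 in 100 μL) preincubated 1 h at 37 °C with a single compound dose, then added to MT-4 cells (5 × 10^5 cells/well, 1 mL). Cultured at 37 °C, 5% CO2. Viable cells counted by trypan blue exclusion on days 4 and 7. Triplicates; % viable cells. Controls: infected cells (positive), uninfected cells (negative).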
On the technique in general: Damage to the host cells serves as the signal in cytopathic effect assays.

The test system of assay [4] is MT4. Briefly: Cytotoxic effect in cultured MT-4 lymphocytes at a concentration of 10 ug/mL (0.0290 uM/mL). The class given is functional, Homo sapiens. In outline:
as §1

For assay [5], the system named is Human immunodeficiency virus 1. Briefly: Inhibitory effect (100 uM) against HIV-1 in human peripheral blood monocyte cells(PBMC) (EC50 ->34.5 ug/mL). The class given is functional.
In assay [6] the test system is MT4. Briefly: Cytotoxic effect in cultured MT-4 lymphocytes at a concentration of 100 ug/mL (0.2000 uM/mL). The class given is functional, Homo sapiens. In outline:
as §1

Assay [7] concerns Human immunodeficiency virus 1. The experiment in a line: Inhibitory effect against HIV-1 induced cytopathic effects(HIV-1 neutralization) in MT-4 lymphocytes at a concentration of 100 ug/mL (0.2000 uM/mL). The class given is functional. The procedure, abridged: as §2
Assay [8] deals with MT4. Briefly: Cytotoxic effect in cultured MT-4 lymphocytes at a concentration of 2 ug/mL (0.0040 uM/mL). The class given is functional, Homo sapiens. In outline: as §1
The test system of assay [9] is MT4. Briefly: Cytotoxic effect in cultured MT-4 lymphocytes at a concentration of 10 ug/mL (0.0200 uM/mL). The class given is functional, Homo sapiens. In outline:
as §1

The nature of assay [10]: Calu3 lung tumor cell proliferation inhibition by the compound in vitro at a concentration of 6.0 uM. The class given is functional, Homo sapiens. The procedure, abridged:
(§3)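 Tumor cells grown in RPMI-1640 in 1% agar with 5% fetal bovine serum, exposed to the specified concentrations for 1 week. Viability was assessed against a control given distilled water in place of drug. 5-Fluorouracil served as the positive cytotoxic standard. Results are reported as concentration-dependent cell survival.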

In assay [11] the test system is COLO 320DM. The experiment in a line: COLO 320DM colon tumor cell proliferation inhibition by the compound in vitro at a concentration of 60 uM. The class given is functional, Homo sapiens. The procedure, abridged: as §3
Assay [12] deals with MT4. Briefly: Protection of MT-4 lymphocytes by the compound against HIV-1 infectivity in vitro at a concentration of 50 ug/mL (0.150 uM/mL). The class given is functional, Homo sapiens. In outline:
(§4)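 Virus (HIV-1 Molt IIIB, ~2 × 10^4 TCID50) preincubated with compound 1 h at 37 °C, 5% CO2. Then added to MT-4 cells (5 × 10^5 cells/well) and cultured at 37 °C. Trypan blue viability counts taken on days 4 and 7, triplicate at each concentration. Controls were infected and uninfected cells. Reported as % viable (surviving) MT-4 cells.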

Assay [13] relates to Human immunodeficiency virus 1. The experiment in a line: Protection of MT-4 lymphocytes by the compound against HIV-1 infectivity in vitro at a concentration of 200 ug/mL (0.60 uM/mL). The class given is functional. The procedure, abridged: as §4
For assay [14], the system named is Human immunodeficiency virus 1. Briefly: Inactivation of HIV-MN strain in MT-4 lymphocytes in vitro at a concentration of 400 ug/mL (1.20 uM/mL). The class given is functional. In outline:
(§5)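 Compound (50 μL) was mixed with 50 μL of HIV-1 Molt IIIB or HIV-MN inoculum in RPMI 1640 for 1 h at room temperature. The mixture was added to 5 × 10^4 MT-4 cells and kept 7 days at 37 °C, 5% CO2. MTT (5.0 mg/mL) was added for 4 h, the reaction was stopped with 0.04 N HCl/2-propanol, and OD was read at 570 nm. % inactivation was calculated from OD relative to uninfected cells and untreated virus, mean of three.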

Assay [15] has as its system MT4. The experiment in a line: Protection of MT-4 lymphocytes by the compound against HIV-1 infectivity in vitro at a concentration of 25 ug/mL (0.075 uM/mL). Type of assay: functional, Homo sapiens. In outline: as §4
For assay [16], the system named is Human immunodeficiency virus 1. The experiment in a line: Protection of MT-4 lymphocytes by the compound against HIV-1 infectivity in vitro at a concentration of 100 ug/mL (0.30 uM/mL). The class given is functional. In outline: as §4
Assay [17] has as its system Human immunodeficiency virus 1. The experiment in a line: Inactivation of HIV-MN strain in MT-4 lymphocytes in vitro at a concentration of 100 ug/mL (0.30 uM/mL). The class given is functional. In outline:
as §5

Assay [18] is described as follows: Calu3 lung tumor cell proliferation inhibition by the compound in vitro at a concentration of 60 uM. The class given is functional, Homo sapiens. The procedure, abridged: as §3
Assay [19] deals with MT4. Briefly: Protection of MT-4 lymphocytes by the compound against HIV-1 infectivity in vitro at a concentration of 12.5 ug/mL (0.038 uM/mL). The class given is functional, Homo sapiens. In outline:
as §4

The subject of assay [20] is COLO 320DM. Briefly: COLO 320DM colon tumor cell proliferation inhibition by the compound in vitro at a concentration of 6.0 uM. The class given is functional, Homo sapiens. In outline:
as §3

For assay [21], the system named is Human immunodeficiency virus 1. The experiment in a line: Inactivation of HIV-MoltIIIB strain in MT-4 lymphocytes in vitro at a concentration of 100 ug/mL (0.30 uM/mL). The class given is functional. The procedure, abridged:
as §5

A short description of assay [22]: Calu3 lung tumor cell proliferation inhibition by the compound in vitro at a concentration of 0.6 uM. Type of assay: functional, Homo sapiens. The procedure, abridged: as §3
Assay [23] relates to MCF7. The experiment in a line: […] breast tumor cell proliferation inhibition by the compound in vitro at a concentration of 60 uM. Type of assay: functional, Homo sapiens. The procedure, abridged:
(§6)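 Breast tumor cells treated with specified compound concentrations in RPMI-1640 in 1% agar with 5% FBS for 1 week. Viability compared with a control given distilled water in place of drug; 5-fluorouracil as standard cytotoxic drug. Reported as concentration-dependent cell survival.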

For assay [24], the system named is COLO 320DM. Briefly: COLO 320DM colon tumor cell proliferation inhibition by the compound in vitro at a concentration of 0.6 uM. The class given is functional, Homo sapiens. In outline: as §3
The test system of assay [25] is Human immunodeficiency virus 1. The experiment in a line: Percent HIV-1 bound to H-9 cells at a concentration of 100(ug/mL). The class given is functional. The procedure, abridged:
(§7)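 HIV-1 Molt IIIB (50 μL) incubated overnight with compound at 100 μg/mL, then with uninfected H-9 cells 2 h at 37 °C. Washed; stained with HIV-positive human serum (1:100) then FITC anti-human IgG (1:10), 30 min at 4 °C each. Formaldehyde-fixed (0.5%) and analysed by flow cytometry for % virus bound and % binding inhibition.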

Assay [26] deals with MT4. The experiment in a line: Cytotoxic effect in cultured MT-4 lymphocytes at a concentration of 10 ug/mL (0.0300 uM/mL). The class given is functional, Homo sapiens. The procedure, abridged: as §1
The test system of assay [27] is MCF7. The experiment in a line: […] breast tumor cell proliferation inhibition by the compound in vitro at a concentration of 6.0 uM. Type of assay: functional, Homo sapiens. In outline:
as §6

Assay [28] concerns MT4. The experiment in a line: Cytotoxic effect in cultured MT-4 lymphocytes at a concentration of 100 ug/mL (0.3000 uM/mL). Type of assay: functional, Homo sapiens. In outline:
as §1

Assay [29] concerns Human immunodeficiency virus 1. The experiment in a line: Percent inhibition of HIV-1 binding to H-9 cells at a concentration of 100(ug/mL). Type of assay: functional. In outline: as §7
The test system of assay [30] is Human immunodeficiency virus 1. Briefly: Inhibitory effect (100 uM) against HIV-1 in human peripheral blood monocyte cells(PBMC) (EC50 ->32.5 ug/mL). Type of assay: functional.
For assay [31], the system named is Human immunodeficiency virus 1. Briefly: Inhibitory effect against HIV-1 induced cytopathic effects(HIV-1 neutralization) in MT-4 lymphocytes at a concentration of 100 ug/mL (0.3000 uM/mL). Type of assay: functional. In outline:
as §2

The subject of assay [32] is Human immunodeficiency virus 1. Briefly: Inactivation of HIV-MN strain in MT-4 lymphocytes in vitro at a concentration of 200 ug/mL (0.60 uM/mL). Type of assay: functional. The procedure, abridged:
as §5

In assay [33] the test system is Human immunodeficiency virus 1. Briefly: Inactivation of HIV-MoltIIIB strain in MT-4 lymphocytes in vitro at a concentration of 400 ug/mL (1.2u M/mL). Type of assay: functional. In outline:
as §5

The subject of assay [34] is MCF7. The experiment in a line: […] breast tumor cell proliferation inhibition by the compound in vitro at a concentration of 0.6 uM. Type of assay: functional, Homo sapiens. The procedure, abridged: as §6
In assay [35] the test system is Human immunodeficiency virus 1. Briefly: Protection of MT-4 lymphocytes by the compound against HIV-1 infectivity in vitro at a concentration of 400 ug/mL (1.20 uM/mL). Type of assay: functional. The procedure, abridged: as §4
Assay [36] relates to Human immunodeficiency virus 1. Briefly: Inactivation of HIV-MoltIIIB strain in MT-4 lymphocytes in vitro at a concentration of 200 ug/mL (0.60 uM/mL). The class given is functional. The procedure, abridged: as §5

As to `Nc1nc2cc3c(O)c4ccccc4nc3cc2[nH]1`, the Viability with MT4 [1] worked out at 81.5%; in the assay with MT4 [2] it was 90%; in [3] it was 12.5%; with MT4 [4] it was 88.8%. For the same molecule, the Inhibition – broadly, the drop in the measured response relative to a control, in per cent – in assay [5] came to 33%.
As to `CCN(CC)CCCC(C)Nc1c2ccc(Cl)cc2nc2ccc(OC)cc12.Cl.Cl` (configuration not stated) [QUINACRINE DIHYDROCHLORIDE], the Viability worked out at 82.1% with MT4 [6], 0% in assay [7], 93.6% in the assay with MT4 [8] and 88.2% with MT4 [9].
On to `O=C([O-])CSc1ccc2c(c1)c(=O)c1ccccc1n2C1CC1.[Na+]`, for which the Viability in assay [10] turned out to be 73%; with COLO 320DM [11], 87%; with MT4 [2], 96.6%; in assay [18], 44%; in the assay with COLO 320DM [20], 108%; in [22] it was 104%. Further, the Viability in the assay on MCF7 [23] amounted to 44%; in the assay with COLO 320DM [24], 107%; with MT4 [26], 96%; in the assay on MCF7 [27], 86%; in the assay on MT4 [28], 100%; in [31] it was 83.7%. The molecule further displayed a Viability with MCF7 [34] of 91%. In addition, the Survival was determined as 89.2% with MT4 [12]; 81.3% in assay [13]; 85.5% in the assay on MT4 [15]; 83.7% in [16]; 77.3% in the assay with MT4 [19]; 86% in [35]. The Inactivation is given as 11.6% in assay [14]; 11.3% in [17]; 3.9% in [21]; 10% in assay [32]; 23.3% in [33]; 23.5% in assay [36]. The Bound in [25] amounted to 28.7%. Further, the Inhibition in assay [29] is recorded as 13.8%; in [30], 29%.
